This note sets out measurements from PubChem BioAssay.

Active and inactive are the calls of the source.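 Rule for the calls, unless noted: active = potentiation averaged over duplicate wells exceeding buffer-only control mean by more than 3 SD; inactive = the rest.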

The nature of assay [1]: thallium flux activation in parental CHO cells, counter-screen for KCNQ1 potentiator project (AID 493006;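 active = duplicate-averaged activation above buffer control mean plus 5 SD of those controls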). Particulars: parental CHO-K1 cells, FluxOR thallium flux, at 10 µM; active compounds read high. The method, boiled down: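 Assay system: Untransfected host CHO-K1 cells with FluxOR thallium dye | Probe or stimulus: Potassium/thallium depolarization pulse | Schedule: Overnight 37 °C plating, 90 min RT dye, 20 min compound | Detection: Kinetic thallium-flux fluorescence | Read-out: Max-minus-min fluorescence over baseline, percent of buffer-to-R-L3 span | Benchmarks: Low control buffer, high control R-L3 activator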

Assay [2] deals with Potassium voltage-gated channel subfamily KQT member 1 (Homo sapiens) (UniProt P51787). Briefly: KCNQ1 potassium channel potentiators, confirmation, FluxOR thallium flux, CHO cells, duplicates (AID 493007).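 For outcome: cells depolarized by a potassium plus thallium sulfate stimulus after compound.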 Particulars: KCNQ1 cell line, FluxOR thallium flux fluorescence, at 10 µM; active compounds read high, % of reference activator effect, buffer zero. The method, boiled down: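 Material: KCNQ1-expressing CHO cell line; Incubation: FluxOR dye loading 90 min, compound exposure 20 min, room temperature; Detection: FluxOR Tl+ flux fluorescence, 10 s baseline plus 110 s recording; Read-out: percent activation between buffer and R-L3 responses; Control set: buffer-only wells as 0% and R-L3 activator as 100%; Replication: duplicate wells per compound.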
Chain of Potassium voltage-gated channel subfamily KQT member 1 (Homo sapiens) (P51787 whole entry, looked up): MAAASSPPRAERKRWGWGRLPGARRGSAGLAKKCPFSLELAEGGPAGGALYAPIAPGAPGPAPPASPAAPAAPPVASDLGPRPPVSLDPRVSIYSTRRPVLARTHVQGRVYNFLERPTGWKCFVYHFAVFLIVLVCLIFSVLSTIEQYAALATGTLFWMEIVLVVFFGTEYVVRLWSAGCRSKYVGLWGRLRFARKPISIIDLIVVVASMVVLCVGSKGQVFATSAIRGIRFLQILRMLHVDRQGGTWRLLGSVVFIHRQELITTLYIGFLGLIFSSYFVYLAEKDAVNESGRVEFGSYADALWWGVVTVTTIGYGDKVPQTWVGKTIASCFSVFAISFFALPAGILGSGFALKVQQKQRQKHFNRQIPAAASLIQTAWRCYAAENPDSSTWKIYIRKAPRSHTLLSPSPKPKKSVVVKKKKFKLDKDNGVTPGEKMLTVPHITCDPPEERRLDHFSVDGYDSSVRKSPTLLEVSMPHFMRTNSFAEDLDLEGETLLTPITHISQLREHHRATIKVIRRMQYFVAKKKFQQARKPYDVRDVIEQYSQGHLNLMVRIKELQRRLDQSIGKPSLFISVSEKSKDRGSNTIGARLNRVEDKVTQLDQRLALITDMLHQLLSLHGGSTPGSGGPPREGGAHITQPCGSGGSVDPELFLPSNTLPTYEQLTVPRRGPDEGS

Assay [3] addresses Potassium voltage-gated channel subfamily KQT member 2 (Rattus norvegicus) (UniProt O88943). As to the kind of experiment: rat KCNQ2 channel potentiation, selectivity assay for KCNQ1 potentiator project, KCNQ2-CHO-K1 cells (AID 493009;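 active = mean duplicate potentiation above the buffer control mean plus 5 SD of buffer wells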;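 note: assay conditions were tuned for KCNQ1 rather than KCNQ2 modulators; signal is max minus min fluorescence divided by baseline after thallium stimulus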). Conditions: FluxOR thallium flux fluorescence, at 10 µM; active compounds read high, scaled: buffer 0, activator control 100.
Assay [4] deals with Potassium voltage-gated channel subfamily KQT member 1 (Homo sapiens) (UniProt P51787). As to the kind of experiment: KCNQ1 channel current potentiators, confirmation, orthogonal assay for KCNQ1 potentiator project, IonWorks patch clamp, KCNQ1-CHO cells (AID 493184;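 active = current rise at least 3 SD above the untreated control mean in each of two repeat wells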). Particulars: automated patch clamp current, at 10 µM; active compounds read high. A digest of the protocol: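 assay system = KCNQ1-expressing CHO cells | medium = external bath solution at pH 7.4 | probe or stimulus = 2,000 ms depolarization, -90 to +40 mV | compound dosing = 10 µM final, single point | measured by = automated voltage clamp, amphotericin B perforated patch | measure = percent current increase versus pre-compound level | replication = duplicates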

Chain of Potassium voltage-gated channel subfamily KQT member 2 (Rattus norvegicus) (O88943 whole entry, looked up): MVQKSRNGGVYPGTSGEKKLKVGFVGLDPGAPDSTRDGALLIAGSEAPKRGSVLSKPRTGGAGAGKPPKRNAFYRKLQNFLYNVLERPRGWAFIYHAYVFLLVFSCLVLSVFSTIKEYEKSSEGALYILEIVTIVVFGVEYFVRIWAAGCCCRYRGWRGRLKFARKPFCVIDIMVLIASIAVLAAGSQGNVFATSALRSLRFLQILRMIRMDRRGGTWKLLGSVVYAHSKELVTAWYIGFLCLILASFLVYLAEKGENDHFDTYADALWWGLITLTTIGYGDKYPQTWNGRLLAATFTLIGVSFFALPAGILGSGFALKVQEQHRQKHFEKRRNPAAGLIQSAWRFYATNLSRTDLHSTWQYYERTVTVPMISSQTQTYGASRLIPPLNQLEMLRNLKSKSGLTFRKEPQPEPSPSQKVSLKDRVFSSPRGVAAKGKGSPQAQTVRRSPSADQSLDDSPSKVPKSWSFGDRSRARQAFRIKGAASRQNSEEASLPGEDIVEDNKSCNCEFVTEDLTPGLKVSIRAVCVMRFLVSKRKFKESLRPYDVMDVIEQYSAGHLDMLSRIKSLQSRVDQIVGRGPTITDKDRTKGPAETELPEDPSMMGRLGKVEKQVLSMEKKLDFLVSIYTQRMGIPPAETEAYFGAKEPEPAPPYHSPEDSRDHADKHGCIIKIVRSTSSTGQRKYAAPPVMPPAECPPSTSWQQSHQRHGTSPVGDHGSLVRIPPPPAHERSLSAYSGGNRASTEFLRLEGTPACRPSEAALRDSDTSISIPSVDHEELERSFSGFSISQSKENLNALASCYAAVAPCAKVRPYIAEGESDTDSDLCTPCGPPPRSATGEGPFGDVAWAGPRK

As for `Cn1ncc2c(O/N=C(\N)c3ccc(C(C)(C)C)cc3)ncnc21`, the outcome in assay [1], in assay [2], in assay [3] and in assay [4] was inactive.
Consider `Cc1ccc(F)cc1S(=O)(=O)NCc1ccc(N2CCN(C)CC2)cc1`, for which the result in assay [1], in assay [2], in assay [3] and in assay [4] was inactive.
Consider `Cn1nccc1C(=O)NC(=S)Nc1cc(Cl)cc(Cl)c1`, for which, in assay [1], the activation was 141% (active). In addition, the results for the potentiation in assay [2] and in assay [3] were 20.5% (active) and 178% (active), respectively. Moreover, the outcome in assay [4] was inactive.
Take `COC(=O)c1ccc(NC(=S)NC(=O)c2cc(-c3ccccc3)nc3ccccc23)cc1`: the activation in assay [1] was 174% (active). For the same molecule, the potentiation in assay [2] was 37% (active); in assay [3] it was 178% (active). Also, the outcome in assay [4] was inactive.
Take `CNC(=O)c1nnsc1S(=O)c1ccc(Cl)cc1` (stereo not given): the outcome in assay [1], in assay [2], in assay [3] and in assay [4] was inactive.
In the case of `Cc1nnc(C)n1/N=C/c1cc(Br)cc(Br)c1O`, in assay [1], the activation is 145% (active). The outcome in assay [2], in assay [3] and in assay [4] was inactive.
Consider `CCOc1ccc2nc(/N=C/c3c(C)[nH]n(-c4ccccc4)c3=O)sc2c1`, for which, in assay [1], the activation is 370% (active). For the same molecule, the potentiation in assay [2] is 360% (active); in assay [3] it was 661% (active). For the same molecule, the outcome in assay [4] was inactive.
For the molecule `CCC1CCCCN1C(=S)NC(=O)c1cccs1` (stereo not given), in assay [1], the activation was 470% (active). The potentiation was 216% (active) in assay [2] and 493% (active) in assay [3]. Also, in assay [4], the result was inactive.
Turning to `COc1ccc(CNC(=O)COC(=O)/C=C/c2ccc(Cl)cc2)cc1`, the outcome in assay [1], in assay [2], in assay [3] and in assay [4] was inactive.
Turning to `CCn1ncc(Cl)c1C(=O)NC(=S)Nc1ccccc1Br`, the activation in assay [1] is 272% (active). The potentiation is 200% (active) in assay [2] and 340% (active) in assay [3]. Also, the result in assay [4] was inactive.
As for `Cc1ccc(C(=O)CC(=O)COc2ccc(Cl)cc2C)cc1`, the outcome in assay [1] and in assay [4] was inactive. For the same molecule, the potentiation is 180% (active) in assay [2] and 209% (active) in assay [3].
For the molecule `Cc1ccc(C(=O)Nc2nc(-c3ccccc3)c(-c3ccccc3)o2)cc1`, in assay [1], the activation is 201% (active). The potentiation was 92.5% (active) in assay [2] and 248% (active) in assay [3]. In assay [4], the result was inactive.
Take `COc1ccc(CCN(C)CC(O)COc2c(C)ccc(C)c2C)cc1OC` (stereo not given): the outcome in assay [1], in assay [2], in assay [3] and in assay [4] was inactive.
Take `Cc1cc(/C=N/NC(=O)CC#N)c(C)n1-c1ccc([N+](=O)[O-])cc1`: the outcome in assay [1], in assay [2], in assay [3] and in assay [4] was inactive.
For the molecule `O=C(NC(=S)Nc1cccc(C(F)(F)F)c1)c1csnn1`, the activation in assay [1] is 595% (active). Moreover, the potentiation is 308% (active) in assay [2] and 618% (active) in assay [3]. Besides, in assay [4], the outcome was inactive.
As for `Cc1ccc2oc(C(=O)N3CCN(c4cccc(C)n4)CC3)c(C)c2c1`, the outcome in assay [1], in assay [2], in assay [3] and in assay [4] was inactive.
Regarding `CCOC(=O)CC1=NS(=O)(=O)c2ccccc2N1`, the result in assay [1], in assay [2], in assay [3] and in assay [4] was inactive.
As for `O=C(/C=C/c1ccccc1Cl)c1ccccc(=O)c1O`, in assay [1], the activation was 214% (active). Further, the potentiation was 134% (active) in assay [2] and 374% (active) in assay [3]. For the same molecule, the result in assay [4] was inactive.
Take `O=C(O)c1cnn(-c2ccccc2)c1-c1ccncc1`: the activation in assay [1] is 145% (active). For the same molecule, the potentiation in assay [2] was 84% (active); in assay [3] it was 202% (active). The outcome in assay [4] was inactive.
Take `COc1cc(CNCc2ccccn2)ccc1OCc1c(Cl)cccc1Cl`: the result in assay [1], in assay [2], in assay [3] and in assay [4] was inactive.
As for `Cc1cc(C)n(-c2nc3ccccc3nc2N2CCN(C(=O)c3ccc(Cl)cc3)CC2)n1`, the result in assay [1], in assay [2], in assay [3] and in assay [4] was inactive.
As to `COC(=O)c1c(NS(=O)(=O)Cc2ccccc2)sc2c1CCCC2`, the activation in assay [1] is 196% (active). The potentiation in assay [2] was 136% (active); in assay [3] it was 186% (active). Besides, the outcome in assay [4] was inactive.
As for `COc1ccc(-c2cc3nc(C)c(CCC(=O)NC(C)CCc4ccco4)c(C)n3n2)c(OC)c1` (stereo not given), the result in assay [1], in assay [2], in assay [3] and in assay [4] was inactive.
In the case of `CCOc1ccc2nc(Nc3nc4ccc(NC(C)=O)cc4s3)sc2c1`, the result in assay [1], in assay [2], in assay [3] and in assay [4] was inactive.
With `O=C(NC(=S)N1CCCc2ccccc21)c1ccc(Br)cc1`, the activation in assay [1] was 222% (active). Also, the potentiation in assay [2] is 112% (active); in assay [3], 300% (active). Also, the outcome in assay [4] was inactive.
`CCOc1ccccc1NC(=S)NC(=O)c1ccco1`: in assay [1], the activation was 172% (active). For the same molecule, the potentiation was 35% (active) in assay [2] and 184% (active) in assay [3]. Moreover, in assay [4], the outcome was inactive.
The matching figures for `CC1Oc2ccccc2OC1(O)c1ccccn1` (stereo not given): 142% (active), 26.5% (active), 142% (active) and “inactive”.
`Cc1ccc(C2=NOC(=O)/C2=C\C=C\c2ccccc2)cc1`: the result in assay [1], in assay [2], in assay [3] and in assay [4] was inactive.
For the molecule `COc1cccc(N=Nc2ccc3cccnc3c2O)c1`, in assay [1], the activation is 154% (active). Also, the potentiation is 29% (active) in assay [2] and 162% (active) in assay [3]. In assay [4], the outcome was inactive.
Turning to `CC(C)(C)C1(O)CC(C(F)(F)F)=NN1C(=O)Cc1ccc([N+](=O)[O-])cc1` (stereo not given), the result in assay [1], in assay [2], in assay [3] and in assay [4] was inactive.
